# Compound activity deposited in PubChem by several laboratories.
# MEKK2mut PB1 HTS = MEK5 binding signal on mutant MEKK2 PB1, primary screen, biochemical, multiplex bead flow cytometry, Alexa488-MEK5 | Alexa488-MEK5 binding to MEKK2 mutant | percent response, % at 10 µM | 290,000 compounds, 0.35% hits; in the data active = percent response above about 24%, passing the limit was not always enough
# Apaf1 inhib = inhibitors of human Apaf-1 apoptosome, primary screen, biochemical, DEVD-Rh110 fluorescence, uHTS; reconstituted apoptosome caspase-3 activity; 330,000 compounds, 0.71% hits; inhibition, % at 20 µM; active = inhibition of at least 40% at 20 µM
#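 detection = Rh110 fluorescence intensity | test system = biochemical Apaf-1 apoptosome reconstitution | also added = cytochrome c and DEVD-Rh110 substrate | schedule = 30 min plus 50 min, RT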
# UBC13 polyUb = UBC13 polyubiquitin chain formation inhibitors, primary screen, biochemical, TR-FRET, uHTS; Ubiquitin-conjugating enzyme E2 N (Homo sapiens), P61088; inhibition, % at 20 µM; 330,000 compounds, 0.47% hits; AID 485273, 2010; in the data active = inhibition above about 45%, passing the limit was not always enough
# Target sequence (P61088 whole entry, looked up): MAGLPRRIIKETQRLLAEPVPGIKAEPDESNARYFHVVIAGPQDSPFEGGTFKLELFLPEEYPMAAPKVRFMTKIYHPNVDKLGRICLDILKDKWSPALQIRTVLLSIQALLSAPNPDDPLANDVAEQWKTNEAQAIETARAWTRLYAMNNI
# MEKK2wt PB1 HTS = modulators of MEK5 binding to wildtype MEKK2, primary screen, biochemical, multiplex bead flow cytometry, Alexa488-MEK5. 290,000 compounds, 1.1% hits. Alexa488-MEK5 binding to MEKK2 WT; actives lie on both sides. binding response (% of control), % at 10 µM; in the data active = binding response below about 67% or above about 130%
# UCH37 DUB inh = inhibitors of human UCH37 deubiquitinase, primary screen, biochemical, Ub-AMC cleavage, fluorescence | Ubiquitin carboxyl-terminal hydrolase isozyme L5 (Homo sapiens), Q9Y5K5 | purified proteasome/UCH37 | inhibition, % (concentration not given with the values) | 330,000 compounds, 0.33% hits | AID 588478, 2011;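 active = mean inhibition over replicate wells above about 20%, limit read from the data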
# Target sequence (Q9Y5K5 whole entry, looked up): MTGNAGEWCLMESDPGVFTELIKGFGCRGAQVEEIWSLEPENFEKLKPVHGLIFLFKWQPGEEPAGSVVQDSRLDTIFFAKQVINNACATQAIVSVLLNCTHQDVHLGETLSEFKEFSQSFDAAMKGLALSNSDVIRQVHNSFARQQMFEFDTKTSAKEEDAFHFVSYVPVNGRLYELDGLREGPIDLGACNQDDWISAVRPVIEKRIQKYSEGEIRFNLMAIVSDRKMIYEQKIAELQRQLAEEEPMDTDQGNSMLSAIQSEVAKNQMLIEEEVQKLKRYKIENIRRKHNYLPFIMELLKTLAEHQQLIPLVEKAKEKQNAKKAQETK
#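 assay system = human UCH37 enzyme supplied as purified proteasome complex | amount = proteasome at 0.15 nM in the dispensed enzyme solution | schedule = 30 min compound-proteasome preincubation then 25 min substrate reaction, room temperature | measured by = fluorescence, ex 355 nm, em 460 nm | benchmarks = no-proteasome wells (full inhibition) and compound-free wells (no inhibition)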
# MEKK3 PB1 HTS = modulators of MEKK3-MEK5 PB1 binding, primary screen, biochemical, wildtype MEKK3, multiplex bead flow cytometry, Alexa488-MEK5; Mitogen-activated protein kinase kinase kinase 3 (Homo sapiens), Q99759; 290,000 compounds, 1.4% hits; bead-based flow cytometry, Alexa488-MEK5 binding to MEKK3; actives lie on both sides; 0 = blocked by unlabeled MEK5, 100 = vehicle; AID 1529, 2009; binding response (% of control), % at 10 µM;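 active = binding response more than 3 SD above or below the average of its plate-row segment, actives on both sides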;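 note: Alexa488 bead fluorescence after subtracting the streptavidin-only scavenger bead signal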
# MEKK2wt confirm = modulators of MEK5 binding to wildtype MEKK2, confirmation, biochemical, single concentration, multiplex bead flow cytometry; binding response (% of control), % at 10 µM; 5,900 compounds, 2.4% hits; Alexa488-MEK5 binding to MEKK2 WT; actives lie on both sides; shares compounds with MEKK3 PB1 HTS; AID 1892, 2009; in the data active = binding response below about 16% or above about 210%; inactive = in between
# MEKK2mut confirm = mutant MEKK2 PB1-MEK5 binding signal retest – biochemical, single concentration, multiplex bead flow cytometry, confirmation; shares compounds with MEKK3 PB1 HTS; Alexa488-MEK5 binding to MEKK2 mutant; percent response, % at 10 µM; 5,900 compounds, 2% hits; AID 1893, 2009; in the data active = percent response mostly above about 71%, no sharp cut-off; inactive = mostly below about 38%;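 note: higher means compound restores mutant binding toward wildtype level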
# MEKK3 confirm = MEKK3 wild-type PB1 binding to MEK5, inhibitors, confirmation, biochemical, bead multiplex flow cytometry, single concentration, wildtype; shares compounds with MEKK3 PB1 HTS; Alexa488-MEK5 binding to MEKK3; hits give low values; binding response (% of control), % at 10 µM; 5,900 compounds, 1.8% hits;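 active = binding response below 72% of control, or above a set upper limit, though filed actives all read lower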;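 note: lower values mean stronger disruption of MEK5 binding to MEKK3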
# A number is an active result; i = inactive; nt = no result shown; [ ] = dose if it differs, or a comment. An excerpt weighted towards active compounds, which were near 3% of everything screened.
SMILES,MEKK2mut PB1 HTS,Apaf1 inhib,UBC13 polyUb,MEKK2wt PB1 HTS,UCH37 DUB inh,MEKK3 PB1 HTS,MEKK2wt confirm,MEKK2mut confirm,MEKK3 confirm
Cc1ccc(-c2nc3ccccc3s2)cc1NC(=S)NC(=O)c1cccc2ccccc12,i,i,i,i,nt,i,nt,nt,nt
Cc1nc2c3cc(F)ccc3n(Cc3ccc(F)cc3)c2s1,i,i,i,i,i,144.0,i,i,i
COC(=O)c1ccc2c(=O)n(CCCCCC(=O)NCc3ccc4c(c3)OCO4)c(=O)[nH]c2c1,i,i,i,i,i,65[inhibitor],i,i,i
CC1CCN(C(=O)C2CCN(S(=O)(=O)c3cccnc3)CC2)CC1,i,i,i,i,i,i,nt,nt,nt
Cc1ccc(NC(=O)C(c2ccccc2)N2CCN(C(=O)c3ccco3)CC2)cc1Cl (centres undefined),nt,i,i,nt,i,nt,nt,nt,nt
CC1(OC(=O)C2CCCC2)C(=O)C=C2C=C(c3ccsc3)N(CCN3CCOCC3)C=C2C1=O (centres undefined),i,i,i,146,i,i,i,i,i
Cc1oc2c(C)c(O)ccc2c(=O)c1-c1cnn(-c2ccccc2)c1,i,i,i,i,i,69[inhibitor],i,i,i
CCC(C)NC(=O)CCC(=O)Nc1ccc2nc(N3CCOCC3)cc(C)c2c1 (centres undefined),i,i,i,i,i,i,nt,nt,nt
COc1ccc(-c2nc(CN3CCN(c4cc(C)nc(C)c4)CC3)c(C)o2)c2ccccc12,i,i,i,158,i,i,i,i,i
O=c1[nH]c(NC2CCN(S(=O)(=O)c3ccccc3C(F)(F)F)CC2)nc2c1CCCC2,i,i,i,i,i,i,nt,nt,nt
CCOCC(=O)Nc1nc2ccc(OC)cc2s1,i,i,i,i,i,81[inhibitor],i,i,i
CCN(CC)CCN(C(=O)c1ccc2ccccc2c1)c1nc2cc3c(cc2s1)OCO3,i,i,i,135,i,i,i,i,i
COc1ccc(CNC(=O)C(c2ccco2)N(C(=O)c2ccccn2)c2ccccc2)cc1 (centres undefined),i,i,i,55[inhibitor],i,59[inhibitor],i,i,i
O=[N+]([O-])c1ccc(O)c(C=Nc2ccc3c(c2)OCCO3)c1,i,i,i,i,i,142,i,i,i
COC(=O)CCCCCCCCC(O)C[N+]1(C)CCOCC1 (centres undefined),i,i,i,27.0[inhibitor],i,22.0[inhibitor],i,i,i
CCOC(=O)C1=C(NC(=S)NC(=O)c2ccccc2)c2ccccc2CC1C(C)C (centres undefined),i,i,i,i,i,i,nt,nt,nt
O=C(NCCC1CCCCN1S(=O)(=O)c1ccccc1)C(=O)NCCN1CCOCC1 (centres undefined),nt,i,i,nt,i,nt,nt,nt,nt
CCC(C(=O)NC1CCCC1)N(Cc1ccc2c(c1)OCO2)C(=O)c1snc(C(N)=O)c1N (centres undefined),i,i,i,i,i,i,nt,nt,nt
Cc1ccc(-c2cc3nc(-c4ccc(Br)cc4)cc(N)n3n2)cc1,i,i,i,i,i,134,i,i,i
